Results as given in ChEMBL document CHEMBL1641377, “Discovery of novel, potent, selective, and orally active human glucagon receptor antagonists containing a pyrazole core” (Bioorg Med Chem Lett, 2011).
pEC50, pIC50: −log10 of the molar value. Activity calls are given as the source filed them. The rule behind the calls is not given here.

Columns and labels:
Rattus norvegicus = test: Dose normalized AUC in rat at 2 mg/kg, po; type: ADME, organism-based; design: dose 2 mg/kg, route oral; details: in vivo
[1] = Cmax in dog at 2 mg/kg, po; type: ADME, organism-based, Canis lupus familiaris; design: dose 2 mg/kg, route oral; details: in vivo
[2] = Half life in rat at 1 mg/kg, iv and 2 mg/kg, po; type: ADME, organism-based; details: in vivo
Mus musculus [3] = test: In vivo occupancy of human GCGR transfected in mouse at 30 mg/kg, po after 1 hr; type: functional
Procedure, shortened: (§1)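 In vivo receptor occupancy measured in hGCGR transgenic mice after oral dosing, at 1 h post-dose (30 and 10 mpk) and in a separate experiment at 1, 3 and 8 h after 10 mpk.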

[4] = biological target: T1, Nuclear receptor subfamily 1 group I member 2 (Homo sapiens, UniProt O75469); test: Activity at human PXR
T1 sequence (O75469 whole entry): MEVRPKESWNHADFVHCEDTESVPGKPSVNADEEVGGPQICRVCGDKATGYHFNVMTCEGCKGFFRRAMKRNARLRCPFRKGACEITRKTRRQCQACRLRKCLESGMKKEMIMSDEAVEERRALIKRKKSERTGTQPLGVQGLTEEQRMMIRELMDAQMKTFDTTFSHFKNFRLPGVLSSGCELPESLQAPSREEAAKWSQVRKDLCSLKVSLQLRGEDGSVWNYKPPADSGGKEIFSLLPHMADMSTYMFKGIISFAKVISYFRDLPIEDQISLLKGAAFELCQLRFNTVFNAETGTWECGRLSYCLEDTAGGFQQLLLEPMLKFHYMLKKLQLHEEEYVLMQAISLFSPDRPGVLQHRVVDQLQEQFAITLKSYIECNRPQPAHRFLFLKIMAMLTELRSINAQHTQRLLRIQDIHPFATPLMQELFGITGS

Rhesus monkey = test: Antidiabetic activity in rhesus monkey assessed as inhibition of glucagon-induced blood glucose excursion at 1 to 10 mg/kg, po administered 4 hrs before glucagon challenge measured after 4 hrs; type: functional, organism-based; details: Macaca mulatta
Procedure, shortened: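 Overnight-fasted rhesus monkeys dosed with vehicle or compound 4 h before challenge; glucagon 15 µg/kg im at time zero, plasma glucose monitored every 10 min and expressed as change from time zero per group.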

Mus musculus [5] = test: Antihyperglycemic activity in streptozotocin-induced diabetes mouse model assessed as decrease in blood glucose AUC level at 10 mg/kg, po after 4 weeks; type: functional; details: 672 h
Procedure, shortened: (§2)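 Diabetic model: hGCGR transgenic mice on high-fat diet for eight weeks, streptozotocin-treated during the last four weeks; single oral dose, blood glucose AUC over 2–6 h measured.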

[6] = Cmax in rhesus monkey at 2 mg/kg, po; type: ADME, organism-based, Macaca mulatta; design: dose 2 mg/kg, route oral; details: in vivo
[7] = Antagonist activity at rhesus monkey GCGR assessed as inhibition of glucagon-induced cAMP accumulation; type: functional, Macaca mulatta
[8] = biological target: Glucagon-like peptide 1 receptor (Homo sapiens, UniProt P43220); test: Antagonist activity at human GLP1R expressed in CHO cells assessed as inhibition of glucagon-induced cAMP accumulation; type: functional, cell-based
Glucagon-like peptide 1 receptor, sequence (P43220 whole entry): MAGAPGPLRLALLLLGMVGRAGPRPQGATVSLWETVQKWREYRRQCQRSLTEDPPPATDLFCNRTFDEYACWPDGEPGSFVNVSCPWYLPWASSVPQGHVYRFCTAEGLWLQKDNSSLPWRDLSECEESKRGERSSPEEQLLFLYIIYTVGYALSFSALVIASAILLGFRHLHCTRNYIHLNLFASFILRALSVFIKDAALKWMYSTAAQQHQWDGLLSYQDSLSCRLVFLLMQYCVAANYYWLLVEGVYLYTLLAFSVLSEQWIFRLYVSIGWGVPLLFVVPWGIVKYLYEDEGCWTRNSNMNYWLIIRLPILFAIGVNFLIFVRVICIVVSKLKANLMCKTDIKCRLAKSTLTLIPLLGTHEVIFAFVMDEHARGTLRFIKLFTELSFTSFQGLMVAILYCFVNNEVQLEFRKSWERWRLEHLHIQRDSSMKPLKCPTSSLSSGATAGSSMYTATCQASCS

Mus musculus [9] = test: Antihyperglycemic activity in streptozotocin-induced diabetes mouse model assessed as decrease in blood glucose AUC level at 30 mg/kg, po after 4 weeks; type: functional; details: 672 h; procedure, shortened: as §2
[10] = Plasma concentration in rhesus monkey at 0.3 mg/kg, po after 4 hrs; type: ADME, organism-based, Macaca mulatta; design: dose 0.3 mg/kg, route oral
Procedure, shortened: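 Overnight-fasted rhesus monkeys received the oral dose 4 h before the glucagon challenge (15 µg/kg im, time zero). Plasma drug level was sampled at the time of the challenge (t = 0, n = 4). Plasma glucose was then followed every 10 min and expressed as the change from time zero.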

[11] = Bioavailability in mouse at 1 mg/kg, iv and 2 mg/kg, po; type: ADME, organism-based; details: in vivo
Cytochrome P450 2D6 = Cytochrome P450 2D6 (Homo sapiens, UniProt P10635); test: Inhibition of CYP2D6; type: ADME
Cytochrome P450 2D6, sequence (P10635 whole entry): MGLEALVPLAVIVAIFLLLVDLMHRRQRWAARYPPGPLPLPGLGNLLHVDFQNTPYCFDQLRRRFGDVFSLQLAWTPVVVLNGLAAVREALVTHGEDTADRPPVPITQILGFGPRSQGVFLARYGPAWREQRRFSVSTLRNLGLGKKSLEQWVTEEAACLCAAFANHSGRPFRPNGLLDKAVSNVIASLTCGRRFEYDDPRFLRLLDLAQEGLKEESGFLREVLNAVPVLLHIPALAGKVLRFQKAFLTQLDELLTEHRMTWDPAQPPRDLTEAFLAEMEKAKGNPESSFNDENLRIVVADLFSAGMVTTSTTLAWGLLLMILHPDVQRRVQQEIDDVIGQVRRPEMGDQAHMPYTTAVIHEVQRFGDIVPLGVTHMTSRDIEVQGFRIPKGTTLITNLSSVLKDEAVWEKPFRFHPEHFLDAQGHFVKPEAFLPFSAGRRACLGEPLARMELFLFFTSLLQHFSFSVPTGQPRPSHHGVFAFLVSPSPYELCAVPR

[12] = Cmax in rat at 2 mg/kg, po; type: ADME, organism-based; design: dose 2 mg/kg, route oral; details: in vivo
Mus musculus [13] = test: Dose normalized AUC in mouse at 2 mg/kg, po; type: ADME, organism-based; design: dose 2 mg/kg, route oral; details: in vivo
Mus musculus [14] = test: In vivo occupancy of human GCGR transfected in mouse at 10 mg/kg, po after 1 hr; type: functional; procedure, shortened: as §1
[15] = Bioavailability in rhesus monkey at 0.5 mg/kg, iv and 2 mg/kg, po; type: ADME, organism-based, Macaca mulatta; details: in vivo
Mus musculus [16] = test: In vivo occupancy of human GCGR transfected in mouse at 10 mg/kg after 8 hrs; type: functional; procedure, shortened: as §1
[17] = Volume of distribution at steady state in rat at 1 mg/kg, iv and 2 mg/kg, po; type: ADME, organism-based; details: in vivo, read-out: Vdss
[18] = Drug level in blood of transgenic mouse expressing human GCGR at 10 mg/kg, po after 120 mins; type: ADME, organism-based; design: dose 10 mg/kg, route oral; details: read-out: Drug uptake
Procedure, shortened: (§3)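 Blood drug concentration sampled in hGCGR transgenic mice during the oral glucagon-challenge pharmacodynamic assay at 45 and 120 min post dose, 10 and 30 mpk groups, n = 3 per group.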

Cytochrome P450 2C9 = Cytochrome P450 2C9 (Homo sapiens, UniProt P11712); test: Inhibition of CYP2C9; type: ADME
Cytochrome P450 2C9, sequence (P11712 whole entry): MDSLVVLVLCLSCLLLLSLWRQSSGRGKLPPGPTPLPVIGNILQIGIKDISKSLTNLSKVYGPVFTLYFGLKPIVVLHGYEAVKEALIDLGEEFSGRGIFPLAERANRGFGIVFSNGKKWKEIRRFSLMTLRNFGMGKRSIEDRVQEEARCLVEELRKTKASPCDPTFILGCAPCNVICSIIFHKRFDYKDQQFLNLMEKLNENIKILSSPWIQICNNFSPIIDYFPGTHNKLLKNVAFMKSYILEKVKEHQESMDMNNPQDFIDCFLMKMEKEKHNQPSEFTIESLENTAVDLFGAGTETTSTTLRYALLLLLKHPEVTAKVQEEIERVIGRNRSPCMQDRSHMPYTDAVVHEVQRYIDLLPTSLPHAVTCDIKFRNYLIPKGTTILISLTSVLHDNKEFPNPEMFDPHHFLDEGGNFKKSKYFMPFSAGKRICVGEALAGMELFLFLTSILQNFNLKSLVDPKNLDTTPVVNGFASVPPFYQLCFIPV

[19] = Plasma concentration in dog at 1 to 10 mg/kg, iv after 30 mins; type: ADME, organism-based, Canis lupus familiaris; design: dose 1-10 mg/kg, route intravenous
[20] = Drug level in blood of transgenic mouse expressing human GCGR at 10 mg/kg, po after 45 mins; type: ADME, organism-based; design: dose 10 mg/kg, route oral; details: read-out: Drug uptake; procedure, shortened: as §3
[21] = Drug level in blood of transgenic mouse expressing human GCGR at 30 mg/kg, po after 45 mins; type: ADME, organism-based; design: dose 30 mg/kg, route oral; details: read-out: Drug uptake; procedure, shortened: as §3
[22] = Volume of distribution at steady state in dog at 0.5 mg/kg, iv and 2 mg/kg, po; type: ADME, organism-based, Canis lupus familiaris; details: in vivo, read-out: Vdss
Homo sapiens = species: Homo sapiens; test: Binding affinity to human sodium channel up to 10 uM
[23] = Cmax in mouse at 2 mg/kg, po; type: ADME, organism-based; design: dose 2 mg/kg, route oral; details: in vivo
[24] = Volume of distribution at steady state in rhesus monkey at 0.5 mg/kg, iv and 2 mg/kg, po; type: ADME, organism-based, Macaca mulatta; details: in vivo, read-out: Vdss
Uncharacterized protein = Uncharacterized protein (Canis lupus familiaris, UniProt A0A8I3N355); test: Antagonist activity at dog GCGR assessed as inhibition of glucagon-induced cAMP accumulation; type: functional
Uncharacterized protein, sequence (A0A8I3N355 whole entry): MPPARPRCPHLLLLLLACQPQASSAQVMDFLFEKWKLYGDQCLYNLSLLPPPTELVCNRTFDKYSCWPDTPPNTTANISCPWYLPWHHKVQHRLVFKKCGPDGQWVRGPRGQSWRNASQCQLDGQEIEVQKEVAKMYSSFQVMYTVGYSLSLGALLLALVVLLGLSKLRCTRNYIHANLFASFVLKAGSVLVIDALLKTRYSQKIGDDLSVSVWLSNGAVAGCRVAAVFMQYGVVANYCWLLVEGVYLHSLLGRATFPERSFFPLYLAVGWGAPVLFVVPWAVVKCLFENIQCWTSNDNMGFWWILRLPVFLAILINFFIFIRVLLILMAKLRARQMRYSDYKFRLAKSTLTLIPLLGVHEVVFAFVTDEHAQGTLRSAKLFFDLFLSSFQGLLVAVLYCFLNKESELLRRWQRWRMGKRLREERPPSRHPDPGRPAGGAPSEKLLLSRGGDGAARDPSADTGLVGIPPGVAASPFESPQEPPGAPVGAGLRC

[25] = Volume of distribution at steady state in mouse at 1 mg/kg, iv and 2 mg/kg, po; type: ADME, organism-based; details: in vivo, read-out: Vdss
[26] = Half life in dog at 0.5 mg/kg, iv and 2 mg/kg, po; type: ADME, organism-based, Canis lupus familiaris; details: in vivo
[27] = Plasma clearance in rhesus monkey at 0.5 mg/kg, iv and 2 mg/kg, po; type: ADME, organism-based, Macaca mulatta
[28] = Plasma clearance in rat at 1 mg/kg, iv and 2 mg/kg, po; type: ADME, organism-based
Mus musculus [29] = test: Antidiabetic activity in transgenic mouse expressing human GCGR assessed as inhibition of glucagon-induced blood glucose excursion at 30 mg/kg, po administered 60 mins before glucagon challenge measured after 48 mins; type: functional, organism-based; design: dose 30 mg/kg
Procedure, shortened: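 hGCGR transgenic mice (only functional receptor is human GCGR), 9 per group, given compound orally, then glucagon 15 µg/kg IP 60 min later (one arm dosed 30 mpk three hours before challenge); blood glucose monitored at 12, 24, 36 and 48 min after glucagon.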

Glucagon receptor [30] = biological target: Glucagon receptor (Rattus norvegicus, UniProt P30082); test: Antagonist activity at rat GCGR assessed as inhibition of glucagon-induced cAMP accumulation; type: functional
Glucagon receptor (Rattus norvegicus, UniProt P30082), sequence (P30082 whole entry): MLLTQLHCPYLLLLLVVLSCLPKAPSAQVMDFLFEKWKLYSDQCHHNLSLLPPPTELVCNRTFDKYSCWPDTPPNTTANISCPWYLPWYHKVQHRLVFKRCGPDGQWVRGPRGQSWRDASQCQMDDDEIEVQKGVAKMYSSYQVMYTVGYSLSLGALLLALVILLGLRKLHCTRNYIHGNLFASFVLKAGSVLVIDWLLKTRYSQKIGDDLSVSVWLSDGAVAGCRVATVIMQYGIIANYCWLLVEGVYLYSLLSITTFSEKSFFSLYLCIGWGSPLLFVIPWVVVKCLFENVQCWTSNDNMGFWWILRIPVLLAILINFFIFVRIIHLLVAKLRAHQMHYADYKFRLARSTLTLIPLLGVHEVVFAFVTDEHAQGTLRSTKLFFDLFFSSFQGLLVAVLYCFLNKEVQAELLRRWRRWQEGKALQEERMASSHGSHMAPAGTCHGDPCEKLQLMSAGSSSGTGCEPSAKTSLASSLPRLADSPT

Glucagon receptor [31] = biological target: Glucagon receptor (Homo sapiens, UniProt P47871); test: Displacement of [125I]glucagon from human GCGR expressed in CHO cells; type: cell-based
Glucagon receptor (Homo sapiens, UniProt P47871), sequence (P47871 whole entry): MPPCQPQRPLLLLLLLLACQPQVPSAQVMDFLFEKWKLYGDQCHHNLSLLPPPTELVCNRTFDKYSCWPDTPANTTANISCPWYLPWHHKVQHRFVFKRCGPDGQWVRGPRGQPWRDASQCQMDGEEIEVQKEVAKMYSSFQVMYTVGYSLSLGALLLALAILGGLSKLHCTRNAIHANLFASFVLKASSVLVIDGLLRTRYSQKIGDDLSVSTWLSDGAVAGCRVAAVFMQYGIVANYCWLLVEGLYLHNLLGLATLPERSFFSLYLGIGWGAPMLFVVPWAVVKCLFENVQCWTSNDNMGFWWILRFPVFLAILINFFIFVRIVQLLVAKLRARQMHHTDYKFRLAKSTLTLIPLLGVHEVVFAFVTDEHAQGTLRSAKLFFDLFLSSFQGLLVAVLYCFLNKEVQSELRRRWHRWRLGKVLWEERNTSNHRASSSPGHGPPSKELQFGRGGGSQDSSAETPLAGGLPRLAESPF
Procedure, shortened: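 Binding inhibition of 125I-glucagon to human GCGR expressed in CHO cell membranes; IC50 reported, n given where replicated.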

AUC (Rattus norvegicus): 11 µM·kg·h/mg
Cmax [1]: 7.7 µM
half-life [2]: 6.5 h
pEC50 [4]: < 4.60
Cmax [6]: 4.2 µM
pIC50 [7]: 6.85
pIC50 [8]: < 5.00
concentration at 4 h [10]: 0.13 µM
bioavailability [11]: 15%
pIC50 (Cytochrome P450 2D6): < 4.00
Cmax [12]: 1.6 µM
AUC (Mus musculus [13]): 0.73 µM·kg·h/mg
bioavailability [15]: 68%
Vd [17]: 0.75 L/kg
concentration at 2 h [18]: 3.35 µM
pIC50 (Cytochrome P450 2C9): 5.24
concentration at 0.5 h [19]: 96 µM
concentration at 0.75 h [20]: 3.55 µM
concentration at 0.75 h [21]: 10.3 µM
Vd [22]: 0.14 L/kg
Activity (Homo sapiens): inactive
Cmax [23]: 0.23 µM
Vd [24]: 0.55 L/kg
pIC50 (Uncharacterized protein): 6.40
Vd [25]: 1.1 L/kg
half-life [26]: 3.6 h
clearance [27]: 0.68 mL/min/kg
clearance [28]: 1.6 mL/min/kg
pIC50 (Glucagon receptor [30]): 5.59
pIC50 (Glucagon receptor [31]): 7.08
SMILES: O=C(O)CCNC(=O)c1ccc(Cn2nc(-c3cc(Cl)cc(Cl)c3)cc2-c2ccc(OC(F)(F)F)cc2)cc1
Activity (Mus musculus [3]): 87%
inhibition (Rhesus monkey): Active
inhibition in vivo at 10 mg/kg (Mus musculus [5]): 27%
inhibition in vivo at 30 mg/kg (Mus musculus [9]): 37%
Activity (Mus musculus [14]): 51%
Activity (Mus musculus [16]): 51%
inhibition (Mus musculus [29]): Active
